# Measured values collected from several papers.
# Each line is one published result; the experiments were not run side by side.
# Organism: Candida albicans
SMILES,effect on,strain,time,quantity,result
C[C@@H]1[C@H](O)[C@@H](C)/C=C/C=C/C=C/C=C/C=C/C=C/C=C/[C@H](O[C@@H]2O[C@H](C)[C@@H](O)[C@H](N)[C@@H]2O)C[C@@H]2O[C@](O)(C[C@@H](O)C[C@@H](O)[C@H](O)CC[C@@H](O)C[C@@H](O)CC(=O)O[C@H]1C)C[C@H](O)[C@H]2C(=O)O,microbial growth,ATCC90028,,IC50,0.13 µg/mL
OC(Cn1cncn1)(Cn1cncn1)c1ccc(F)cc1F,microbial killing,,,MFC,0.04 µg/mL
C=C1C(=O)O[C@@H](CCCCCCCCCCCCC)[C@@H]1C(=O)O,microbial growth,28A,,MIC,64 µg/mL
COc1ccccc1Cc1cc(C)cc(=O)n1O,microbial growth,ATCC90028,,MIC80,2.7 µM
NOCC(=O)O,microbial growth,28A,,MIC,1000 µg/mL
Cc1cc(Cc2ccc(Cl)cc2)n(O)c(=O)c1,microbial growth,ATCC90028,,MIC80,1.7 µM
CCCCCOc1ccc(-c2cc(-c3ccc(C(=O)N[C@H]4C[C@@H](O)[C@@H](O)NC(=O)[C@@H]5[C@@H](O)[C@@H](C)CN5C(=O)[C@H]([C@H](O)CC(N)=O)NC(=O)[C@H]([C@H](O)[C@@H](O)c5ccc(O)c(OS(=O)(=O)O)c5)NC(=O)[C@@H]5C[C@@H](O)CN5C(=O)[C@H]([C@@H](C)O)NC4=O)cc3)no2)cc1,microbial growth,,,MIC50,0.01 µg/mL
Cc1cc(CC2CCCCC2)n(O)c(=O)c1,microbial growth,ATCC90028,,MIC80,1.5 µM
O=C(NCc1ccc2c(c1)OCO2)c1ccc(Br)cc1F,microbial growth,ATCC10231,72 h,MIC,> 200 µM
